Source: ChEMBL document CHEMBL4014346, “Lead Optimization Generates CYP11B1 Inhibitors of Pyridylmethyl Isoxazole Type with Improved Pharmacological Profile for the Treatment of Cushing's Disease” (J Med Chem, 2017)
pIC50: −log10 of the molar value.

What was measured:
[1] = Selectivity ratio of IC50 for human CYP11B2 expressed in hamster V79MZ cells to IC50 for human CYP11B1 expressed in hamster V79MZ cells
Outline: (§1)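 V79MZ cells expressing recombinant human CYP11B1 or CYP11B2, or rat CYP11B1, incubated with [1,2-³H]-11-deoxycorticosterone (100 nM) and inhibitor over a range of concentrations; ketoconazole as reference.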

[2] = target: T1, Cytochrome P450 11B1, mitochondrial (Homo sapiens, UniProt P15538); assay: Inhibition of human CYP11B1 expressed in hamster V79MZ cells using [1,2-3H]-11-deoxycorticosterone as substrate after 6 hrs by HPLC analysis; assay type: cell-based; outline: as §1
T1 sequence (P15538 whole entry): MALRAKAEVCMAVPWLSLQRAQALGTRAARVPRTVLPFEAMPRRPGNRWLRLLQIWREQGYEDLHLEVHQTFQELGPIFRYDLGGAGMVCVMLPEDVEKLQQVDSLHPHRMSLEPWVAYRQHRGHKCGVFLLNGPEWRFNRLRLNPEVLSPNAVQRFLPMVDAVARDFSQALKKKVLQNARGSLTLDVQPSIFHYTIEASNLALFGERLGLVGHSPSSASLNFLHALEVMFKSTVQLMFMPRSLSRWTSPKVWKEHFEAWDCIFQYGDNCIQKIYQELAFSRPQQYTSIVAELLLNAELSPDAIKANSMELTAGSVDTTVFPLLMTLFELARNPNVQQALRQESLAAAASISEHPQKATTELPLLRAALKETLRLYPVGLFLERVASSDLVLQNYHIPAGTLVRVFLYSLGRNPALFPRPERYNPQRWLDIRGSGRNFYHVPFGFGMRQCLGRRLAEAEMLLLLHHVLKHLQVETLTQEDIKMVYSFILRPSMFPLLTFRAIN

[3] = target: T2, Cytochrome P450 11B2, mitochondrial (Homo sapiens, UniProt P19099); assay: Inhibition of human CYP11B2 expressed in hamster V79MZ cells using [1,2-3H]-11-deoxycorticosterone as substrate after 6 hrs by HPLC analysis; assay type: ADME, cell-based; outline: as §1
T2 sequence (P19099 whole entry): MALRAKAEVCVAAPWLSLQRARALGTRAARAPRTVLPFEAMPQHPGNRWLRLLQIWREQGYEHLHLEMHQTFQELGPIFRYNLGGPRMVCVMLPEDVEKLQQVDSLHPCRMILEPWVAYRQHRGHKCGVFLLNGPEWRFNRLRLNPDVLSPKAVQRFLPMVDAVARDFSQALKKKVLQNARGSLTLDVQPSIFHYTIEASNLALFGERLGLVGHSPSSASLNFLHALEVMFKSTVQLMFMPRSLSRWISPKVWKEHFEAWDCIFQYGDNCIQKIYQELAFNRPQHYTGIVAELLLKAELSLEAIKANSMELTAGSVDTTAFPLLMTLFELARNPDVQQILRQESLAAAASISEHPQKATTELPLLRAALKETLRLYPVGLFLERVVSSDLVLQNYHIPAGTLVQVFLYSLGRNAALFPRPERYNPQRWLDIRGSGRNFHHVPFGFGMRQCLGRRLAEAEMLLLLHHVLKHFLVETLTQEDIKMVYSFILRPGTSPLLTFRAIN

[4] = target: T3, Cytochrome P450 11B1, mitochondrial (Rattus norvegicus, UniProt P15393); assay: Inhibition of CYP11B1 in Sprague-Dawley rat adrenal tissue using 11-deoxycorticosterone as substrate after 4 hrs by SPA
T3 sequence (P15393 whole entry): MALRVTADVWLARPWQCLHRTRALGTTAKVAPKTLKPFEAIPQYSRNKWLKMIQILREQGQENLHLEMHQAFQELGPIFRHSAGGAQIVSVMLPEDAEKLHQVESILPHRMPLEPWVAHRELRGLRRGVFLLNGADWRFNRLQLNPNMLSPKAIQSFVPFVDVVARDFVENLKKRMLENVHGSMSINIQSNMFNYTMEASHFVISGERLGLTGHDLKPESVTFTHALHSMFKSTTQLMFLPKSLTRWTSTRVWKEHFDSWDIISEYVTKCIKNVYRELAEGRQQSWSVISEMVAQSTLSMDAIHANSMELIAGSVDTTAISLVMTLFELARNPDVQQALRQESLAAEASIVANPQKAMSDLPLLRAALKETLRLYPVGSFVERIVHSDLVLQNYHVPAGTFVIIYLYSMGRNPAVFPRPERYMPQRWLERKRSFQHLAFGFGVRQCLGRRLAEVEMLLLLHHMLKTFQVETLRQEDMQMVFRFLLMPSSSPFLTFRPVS

[5] = Half life in rat liver S9 fractions at 1 uM in presence of NADPH/UDPGA by LC-MS/MS analysis; assay type: ADME, tissue-based
Outline: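 Samples taken at 0, 5, 15 and 60 min, stopped with cold acetonitrile containing internal standard. Remaining parent measured by LC-MS/MS.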

Q: For `Cc1cncc(Cc2ccc(NC3CC3)nc2)c1`, which “Ratio IC50” value [1] is on record?
A: The value was 8.

Q: What about the pIC50 [2] of the same compound?
A: Its pIC50 is 8.40.

Q: And the pIC50 [3]?
A: Its pIC50 is 7.49.

Q: Which results are given for `Cc1cncc(Cc2csnc2-c2ccccc2)c1`?
A: Ratio IC50 [1]: 3; pIC50 [2]: 7.32; pIC50 [3]: 6.82

Q: What does the source list for `Cc1cncc(Cc2ccc(-c3ccccc3F)nc2)c1`?
A: Ratio IC50 [1]: 9; pIC50 [2]: 8.52; pIC50 [3]: 7.57

Q: For `Cc1cncc(Cc2cc(-c3ccccc3)nn2C)c1`, which “Ratio IC50” value [1] is on record?
A: The value was 6.

Q: What about the pIC50 [2] of the same compound?
A: Its pIC50 is 9.00.

Q: What about the pIC50 [3] of the same compound?
A: The pIC50 was 8.22.

Q: What does the source list for `Cc1cncc(Cc2ccc(S(=O)(=O)c3ccccc3)nc2)c1`?
A: Ratio IC50 [1]: 9; pIC50 [2]: 7.70; pIC50 [3]: 6.76

Q: With `Cc1cncc(Cc2cnc(-c3ccccc3)s2)c1` as the compound, how does the “Ratio IC50” value [1] read?
A: Its value is 3.

Q: What about the pIC50 [2] of the same compound?
A: The pIC50 was 8.05.

Q: What about the pIC50 [3] of the same compound?
A: Its pIC50 is 7.62.

Q: Which results are given for `c1ccc(-c2cc(Cn3ccnc3)sn2)cc1`?
A: Ratio IC50 [1]: 9; pIC50 [2]: 7.85; pIC50 [3]: 6.92

Q: What does the source list for `Cn1c(Cn2ccnc2)cnc1-c1ccccc1`?
A: Ratio IC50 [1]: 1; pIC50 [2]: 6.29; pIC50 [3]: 6.29

Q: Which “Ratio IC50” value [1] does the source give for `c1ccc(-c2ncc(Cn3ccnc3)[se]2)cc1` here?
A: The value was 6.

Q: What about the pIC50 [2] of the same compound?
A: The pIC50 was 6.98.

Q: And the pIC50 [3]?
A: Its pIC50 is 6.18.

Q: What does the source list for `Cc1cncc(Cc2ccc(-c3ccoc3)nc2)c1`?
A: Ratio IC50 [1]: 7; pIC50 [2]: 8.40; pIC50 [3]: 7.55

Q: Which “Ratio IC50” value [1] does the source give for `Cc1cncc(Cc2ccc(S(=O)(=O)c3ccccc3F)nc2)c1` here?
A: The value was 9.

Q: And the pIC50 [2]?
A: Its pIC50 is 8.70.

Q: And the pIC50 [3]?
A: The pIC50 was 7.77.

Q: Which “Ratio IC50” value [1] does the source give for `c1ccc(-c2ncc(Cn3ccnc3)o2)cc1` here?
A: The value was 4.

Q: What about the pIC50 [2] of the same compound?
A: Its pIC50 is 6.82.

Q: What about the pIC50 [3] of the same compound?
A: The pIC50 was 6.28.

Q: For `Cc1cncc(Cc2ccc(-c3ccnn3C)nc2)c1`, which “Ratio IC50” value [1] is on record?
A: The value was 6.

Q: What about the pIC50 [2] of the same compound?
A: Its pIC50 is 7.80.

Q: And the pIC50 [3]?
A: Its pIC50 is 7.01.

Q: Which “Ratio IC50” value [1] does the source give for `Cc1cncc(Cc2ccc(N3CCOCC3)nc2)c1` here?
A: The value was 4.

Q: And the pIC50 [2]?
A: The pIC50 was 7.66.

Q: What about the pIC50 [3] of the same compound?
A: Its pIC50 is 7.05.

Q: Which results are given for `Cc1cncc(Cc2cc(-c3ccccc3)n[nH]2)c1`?
A: Ratio IC50 [1]: 4; pIC50 [2]: 6.86; pIC50 [3]: 6.23

Q: With `Cc1cncc(Cc2cc(-c3ccccc3)ns2)c1` as the compound, how does the “Ratio IC50” value [1] read?
A: The value was 8.

Q: What about the pIC50 [2] of the same compound?
A: Its pIC50 is 9.00.

Q: And the pIC50 [3]?
A: The pIC50 was 8.10.

Q: With `Cc1cncc(Cc2ccc(Sc3ccccc3)nc2)c1` as the compound, how does the “Ratio IC50” value [1] read?
A: The value was 6.

Q: What about the pIC50 [2] of the same compound?
A: Its pIC50 is 8.30.

Q: And the pIC50 [3]?
A: The pIC50 was 7.52.

Q: With `c1ccc(-c2cc(Cn3ccnc3)on2)cc1` as the compound, how does the “Ratio IC50” value [1] read?
A: The value was 9.

Q: And the pIC50 [2]?
A: Its pIC50 is 6.83.

Q: What about the pIC50 [3] of the same compound?
A: Its pIC50 is 5.88.

Q: With `Cc1cncc(Cc2ccc(-c3cccc(NS(C)(=O)=O)c3)nc2)c1` as the compound, how does the “Ratio IC50” value [1] read?
A: The value was 8.

Q: And the pIC50 [2]?
A: Its pIC50 is 8.70.

Q: And the pIC50 [3]?
A: The pIC50 was 7.80.

Q: Which results are given for `Cc1cncc(Cc2cnc(-c3ccccc3)o2)c1`?
A: Ratio IC50 [1]: 8; pIC50 [2]: 7.85; pIC50 [3]: 6.94

Q: With `c1ccc(-c2nscc2Cn2ccnc2)cc1` as the compound, how does the “Ratio IC50” value [1] read?
A: The value was 3.

Q: And the pIC50 [2]?
A: The pIC50 was 7.24.

Q: And the pIC50 [3]?
A: The pIC50 was 6.76.

Q: For `Cn1nc(-c2ccccc2)cc1Cn1ccnc1`, which “Ratio IC50” value [1] is on record?
A: Its value is 4.

Q: What about the pIC50 [2] of the same compound?
A: The pIC50 was 7.24.

Q: What about the pIC50 [3] of the same compound?
A: Its pIC50 is 6.67.

Q: For `Cc1cncc(Cc2ccc(Sc3ccccc3F)nc2)c1`, which “Ratio IC50” value [1] is on record?
A: The value was 8.

Q: What about the pIC50 [2] of the same compound?
A: The pIC50 was 8.52.

Q: And the pIC50 [3]?
A: Its pIC50 is 7.62.

Q: For `c1ccc(-c2ncc(Cn3ccnc3)s2)cc1`, which “Ratio IC50” value [1] is on record?
A: Its value is 7.

Q: What about the pIC50 [2] of the same compound?
A: The pIC50 was 7.21.

Q: What about the pIC50 [3] of the same compound?
A: The pIC50 was 6.34.

Q: With `Cc1cncc(Cc2ccc(-c3cnn(C)c3)nc2)c1` as the compound, how does the “Ratio IC50” value [1] read?
A: The value was 4.

Q: And the pIC50 [2]?
A: The pIC50 was 7.38.

Q: And the pIC50 [3]?
A: The pIC50 was 6.74.

Q: With `CC(C)(C(=O)c1cccnc1)c1cccnc1` [METYRAPONE] as the compound, how does the pIC50 [4] read?
A: The pIC50 was 5.30.

Q: What about the half-life at 1 µM [5] of the same compound?
A: The half-life at 1 µM was 12 min.
